Lung fibro prol: blocks proliferation of human lung fibroblasts; LL 47 human lung fibroblast viability, ATP luminescence; active compounds read low; viability, % at 10 µM; hit rate 1.1% among 85,000;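 active means viability at or below 50% in the single dose screen; inactive means viability above 50%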;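 further: compound exposure lasted 72 h before the ATP readout; 100% = median luminescence of untreated cell-only wells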
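Benchmarks: Cell-only wells, no compound | Test system: LL 47 human lung fibroblasts, passage 12 or lower | Input: 1,150 cells/well | Measured by: CellTiter-Glo luminescence measuring cellular ATP | Medium: IMEM, 15% FBS supplement | Schedule: Overnight attachment after seeding, then 72 h compound exposure at 37 °C | Doses: Compound addition at 0.1% DMSO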
H69AR inhibit: growth inhibitors of human H69AR lung tumor cells | H69AR lung tumor viability, ATP luminescence, 72 h; active compounds read low | viability, % at 10 µM | hit rate 6% among 85,000 | AID 598;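 active means viability at or below 40%; inactive means viability above 40%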;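 further: multidrug resistant small cell line overexpressing MRP-1 efflux transporter; 100% = mean luminescence of untreated control wells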
HUVEC prolif 384: inhibitors of human endothelial cell proliferation; HUVEC proliferation, CellTiter-Glo luminescence, 72 h; active compounds read low; viability, % at 10 µM (by protocol); hit rate 1.1% among 86,000;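 active means viability at or below 30%; inactive means viability above 30%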;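 further: 100% = median luminescence of DMSO-only cell control wells on each plate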
PTK2B oligo ant: antagonists of human Pyk2 oligomerization; Q14289; Q293 cells, Pyk2 FERM NanoBiT luminescence; active compounds read low; z-score (the deposit names both 25 µM and 10 µM); hit rate 0.83% among 99,000;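 active means Z-score of -3 or lower, scaled per plate to the spread of control and sample wells; inactive means z-score above -3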;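 further: negative z-score means lost luminescence so less FERM oligomerization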
HCT116 PTEN-null: suppresses growth of cells with PTEN deletion; HCT116 PTEN-null viability, CellTiter-Glo, 60 h; active compounds read low; viability, % at 10 µM; hit rate 1.2% among 140,000; AID 827;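 active means viability at or below a set limit, 4 SD under the median of all tested compounds, cut at about 3.7% in these data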;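 further: PTEN knockout HCT116 line with beta catenin targeted HCT116 as companion control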
HCT116 bCat-KO: beta-catenin-lacking colon tumor cell growth suppression; HCT116 beta-catenin knockout viability, CellTiter-Glo, 60 h; active compounds read low; viability, % at 10 µM; hit rate 1.5% among 140,000; AID 818;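 active means viability at or under a set limit, the compound median less 4 SD, cut at about 6% in these data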;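 further: 0% = Hyamine 1622 control at 20 µM and 100% = untreated cell control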
The depositor's hits bear a star; / = no result shown. The full list was thinned out, with hits kept by preference.

SMILES | Lung fibro prol | H69AR inhibit | HUVEC prolif 384 | PTK2B oligo ant | HCT116 PTEN-null | HCT116 bCat-KO
COc1ccc2cc(C(c3nnnn3Cc3ccc(F)cc3)N3CCCCCC3)c(=O)[nH]c2c1 (stereo not given) | 98 | 37* | 92 | 1.3 | 99 | 95
CC(C)c1nc2ccc(NC(=O)C34CC5CC(CC(C5)C3)C4)cc2[nH]1 | 104 | 60 | 61 | 0.08 | 69 | 56
NC(=S)NNC(=O)Nc1ccc(Cl)c(Cl)c1 | / | / | / | / | 100 | 100
O=C(COC(=O)c1cc(=O)[nH]c2ccccc12)NC(=O)NC1CCCCC1 | 90 | 93 | 91 | -3.7* | 93 | 96
CCSC1(SCC)N=C(N)C2(C#N)C(c3ccc(OC)c(OC)c3OC)C12C#N (stereo not given) | 51 | 2.1* | 45 | 0.17 | 85 | 76
COc1ccc2[nH]c(=O)c(CN(C)C(=O)c3ccncc3)cc2c1 | 97 | 94 | 89 | 0.72 | 106 | 108
CC1(C)NC(=O)N(CCOCCOc2ccc3ccccc3c2Br)C1=O | 90 | 33* | 78 | -0.83 | 77 | 78
Cc1ccc(-c2cc(-c3cccc(F)c3)n[nH]2)c(O)c1 | 86 | 64 | 56 | -0.58 | 44 | 38
COc1cccc(/C=C(/C#N)c2ccc(F)cc2)c1OCc1cccc(C(=O)O)c1 | / | / | / | / | 101 | 99
O=C(C1CC1)N1CCN(C(c2ccccc2)c2ccccc2)CC1 | 104 | 108 | 104 | -1.1 | 99 | 103
COc1ccccc1-n1cnc(N)c1C(C)=O | 98 | 88 | 96 | -0.43 | 103 | 113
OC(CNCc1ccco1)Cn1c2ccc(Br)cc2c2cc(Br)ccc21 (stereo not given) | / | / | / | 1.1 | 1.7* | 2.1*
Cc1nn2c(NCC(C)C)c3c(nc2c1-c1ccccc1)CCC3 | 88 | 34* | 101 | 0.02 | 83 | 92
CC1CCCCN1C(=O)CSc1nc(C2CC2)nc2c1cnn2-c1ccccc1 (stereo not given) | / | / | / | -0.43 | 76 | 80
O=C(N/N=C/c1ccc([N+](=O)[O-])s1)c1ccncc1 | / | / | / | / | 2.5* | 2.5*
Cc1ccc(-n2[nH]c(C)c(C=Nc3ccc(S(=O)(=O)N4CCOCC4)cc3)c2=O)c(C)c1 | / | / | / | / | 92 | 96
O=c1cc(O)c2sc3nc(-c4ccccc4)cc(C(F)(F)F)c3c2[nH]1 | / | / | / | / | 85 | 80
O=C(O/N=C\c1ccc(N2CCCCC2)c([N+](=O)[O-])c1)c1ccc(Cl)cc1Cl | / | / | / | 0.35 | 91 | 95
O=C(Nc1cccc(S(=O)(=O)Nc2ccccc2Cl)c1)c1ccc(N2CCCC2)c([N+](=O)[O-])c1 | / | / | / | / | 90 | 95
COC(=O)C1=C(C)N(CC2CCCO2)C(=O)C1 (stereo not given) | 98 | 92 | 90 | 0.29 | 108 | 96
CC1=NOC(=O)/C1=C\c1ccc(-c2ccc(Cl)cc2Cl)o1 | / | / | / | -0.87 | 8 | 4.7*
O=C(CC(=O)c1ccccc1O)c1ccc(F)cc1 | / | / | / | -0.95 | 46 | 54
CC(C)CC(NC(=O)c1ccc(Cl)cc1)C(=O)OCc1cc([N+](=O)[O-])cc2c1OCOC2 (stereo not given) | / | / | / | / | 88 | 93
CCCCCCc1cc2cc(C(=O)Nc3cccc(OC)c3)c(=O)oc2cc1O | / | / | / | / | 5 | 5.3*
CCOc1ccc(C(=O)N(Cc2ccc(OC)cc2)Cc2cc3cc(OC)ccc3[nH]c2=O)cc1 | 86 | 19* | 70 | -1.9 | 92 | 87
SMILES | Lung fibro prol | H69AR inhibit | HUVEC prolif 384 | PTK2B oligo ant | HCT116 PTEN-null | HCT116 bCat-KO
COC(=O)Nc1ccc(S(=O)(=O)N2CCCc3ccccc32)cc1 | 53 | 18* | 51 | -1.9 | 15 | 14
COc1ccc(OC)c(S(=O)(=O)NC2CCN(Cc3ccccc3)CC2)c1 | 103 | 76 | 90 | 0.93 | 66 | 59
CC(=O)OCCNc1cc(SCc2ccco2)c2nonc2c1[N+](=O)[O-] | / | / | / | / | 1.0* | 1.1*
CC(C)(C)c1ccc(O)c(/C=N\O)c1 | 87 | 25* | 95 | 1.3 | 81 | 82
Cc1ccc2nc(C(F)(F)F)c(C#N)c(N)c2c1 | / | / | / | -1.9 | 4 | 3.6*
NC(=O)c1cc(Cc2ccccc2)sc1NC(=O)c1ccco1 | 96 | 80 | 84 | -3.1* | 91 | 88
CCOc1ccc2nc(NC(=O)CS(=O)(=O)c3ccc(C)cc3)sc2c1 | 85 | 2.2* | 66 | 0.37 | 80 | 73
CCOc1ccc(Br)cc1S(=O)(=O)Nc1nc(CN2CCOCC2)nc2sc(C)c(C)c12 | 98 | 34* | 84 | -0.37 | 91 | 98
O=C(COC(=O)CNS(=O)(=O)c1ccccc1)Nc1ccc(Cl)cn1 | 101 | 94 | 97 | 0.42 | 109 | 99
c1ccc(-n2ncc3c(NCCCN4CCOCC4)ncnc32)cc1 | 106 | 84 | 95 | 0.01 | 88 | 93
Nc1c2c(nc3ccc(Br)cc13)N(Cc1ccccc1)CC2 | / | / | / | / | 86 | 86
COc1ccc(NC(=O)CSc2ncnc3c2sc2ccccc23)c(OC)c1 | / | / | / | / | 2.2* | 2.2*
COc1cccc(C2=CC(c3cccc(OC)c3OC)n3nnnc3N2)c1 (stereo not given) | / | / | / | 0.85 | 12 | 9
Cc1ccc(-c2[nH]c3ccccc3c2SCCNC(=O)c2ccc(S(=O)(=O)N3CCOCC3)cc2)cc1 | / | / | / | / | 0.8* | 0.8*
Fc1ccc(C2=CC(c3ccco3)n3ncnc3N2)cc1 (stereo not given) | / | / | / | / | 80 | 84
Cc1cc(C)cc(C(=O)NN2CCOCC2)c1 | / | / | / | 0.33 | 99 | 104
C=Cn1ccnc1P(=S)(c1ccc2c(c1)c1ccccc1n2CC)c1nccn1C=C | 52 | 13* | 41 | -1.1 | 12 | 25
O=C1NC(c2ccncc2)Nc2ccccc21 (stereo not given) | 93 | 103 | 113 | / | 96 | 100
CCC(=O)N1CC(C)C(=O)Nc2ccccc21 (stereo not given) | 99 | 96 | 99 | -0.48 | 95 | 92
CCOC(=O)c1c(Nc2ccc(Cl)cc2)sc(/C=C2\C=Nc3ccccc32)c1O | 46* | 2.7* | 12* | -1.2 | 14 | 37
CCC1=Nc2cc(C(=O)NCCCOC(C)C)ccc2Sc2ccccc21 | 56 | 26* | 59 | 0.09 | 90 | 88
N#C/C(=C/c1ccc(N2CCCCCC2)o1)c1cccc(F)c1 | 87 | 37* | 95 | 1.1 | 69 | 47
Cc1cccc(N(C(=O)c2nsc(Cl)c2Cl)C(C(=O)NC2CCCC2)c2ccc(O)cc2)c1 (stereo not given) | / | / | / | / | 90 | 91
COc1ccccc1-n1cnc(N)c1C(=O)c1ccccc1 | 73 | 24* | 68 | -0.57 | 27 | 32
O=C(Cc1ccc(-n2cccc2)cc1)NCc1cccs1 | 61 | 29* | 67 | -0.14 | 23 | 18
COc1ccc(C(c2nnnn2Cc2cccs2)N2CCN(c3ccccc3F)CC2)cc1 (stereo not given) | 93 | 95 | 122 | -3.9* | 64 | 77
Cc1cc(C)c(NC(=O)C(C)Sc2nnc(-c3ccco3)n2-c2ccccc2)c(C)c1 (stereo not given) | / | / | / | / | 90 | 91

Screening results deposited in PubChem by several laboratories.
